Measured values as given in ChEMBL document CHEMBL4376884, “Toward a Rational Design of Polyamine-Based Zinc-Chelating Agents for Cancer Therapies” (J Med Chem, 2020).
Active and inactive are the calls of the source. No cut-off for these calls is given here.

What was measured:
LN-229 [1] = assay: Antiproliferative activity against human LN229 cells assessed as reduction in cell viability at 10 uM incubated for 48 hrs by cell titer-glo assay; type: functional, cell-based
Procedure, shortened: (§1)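 Cells plated and treated 24 h later with 10 µM compound for 48 h; viable cells quantified by CellTiter-Glo ATP luminescence. Expressed as percentage of viable cells relative to untreated; mean ± SD of three independent experiments, each in triplicate.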

Homo sapiens [2] = species on record: Homo sapiens; assay: Antiproliferative activity against human UPN2 cells assessed as reduction in cell viability at 10 uM incubated for 48 hrs by cell titer-glo assay; type: functional, cell-based; procedure, shortened: as §1
SW-620 = assay: Antiproliferative activity against human SW620 cells assessed as reduction in cell viability at 10 uM incubated for 48 hrs by cell titer-glo assay; type: functional, cell-based; procedure, shortened: as §1
LN-229 [3] = assay: Induction of cell morphological changes in human LN229 cells assessed as loss of cell adherence at 10 uM incubated for 24 to 48 hrs by phase contrast microscopy; type: functional, cell-based
Procedure, shortened: (§2)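 LN229 and PC3 cells exposed to 10 µM compound for the indicated time-points, then imaged live by phase-contrast microscopy for morphology.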

PC-3 [4] = assay: Induction of cell morphological changes in human PC3 cells assessed as cell shrinkage at 10 uM incubated for 24 to 48 hrs by phase contrast microscopy; type: functional, cell-based; procedure, shortened: as §2
Jurkat = assay: Antiproliferative activity against human Jurkat cells assessed as reduction in cell viability incubated for 48 hrs by cell titer-glo assay; type: functional, cell-based
Procedure, shortened: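 Dose-response: cells plated, treated 24 h later for 48 h, then ATP measured by CellTiter-Glo luminescence. IC50 given as mean ± SD from three independent experiments, each in triplicate. Fibroblasts came from individuals. Cells were kept in RPMI or DMEM with 10% heat-inactivated FBS and penicillin/streptomycin at 37 °C, 5% CO2.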

U-87 MG = assay: Cell cycle arrest in human U87MG cells assessed as increase in cell accumulation at G0/G1 phase at 10 uM incubated for 24 hrs by propidium iodide staining based flow cytometry analysis; type: functional; settings: U-87MG ATCC
LN-229 [5] = assay: Cell cycle arrest in human LN229 cells assessed as cell accumulation at G1 phase at 10 uM incubated for 24 hrs by propidium iodide staining based flow cytometry analysis relative to control; type: functional
PC-3 [6] = assay: Cell cycle arrest in human PC3 cells assessed as cell accumulation at G1 phase at 10 uM incubated for 24 hrs by propidium iodide staining based flow cytometry analysis relative to control; type: functional
PC-3 [7] = assay: Cell cycle arrest in human PC3 cells assessed as cell accumulation at G2/M phase at 10 uM incubated for 24 hrs by propidium iodide staining based flow cytometry analysis relative to control; type: functional
PC-3 [8] = assay: Cell cycle arrest in human PC3 cells assessed as cell accumulation at G2/M phase at 10 uM incubated for 48 hrs by propidium iodide staining based flow cytometry analysis relative to control; type: functional
LN-229 [9] = assay: Induction of cellular senescence in human LN229 cells assessed as increase in beta-gal-positive cells at 10 uM incubated for 24 hrs by X-Gal staining based microscopic assay relative to control; type: functional
PC-3 [10] = assay: Induction of cellular senescence in human PC3 cells assessed as increase in beta-gal-positive cells at 10 uM incubated for 24 hrs by X-Gal staining based microscopic assay relative to control; type: functional
Procedure, shortened: (§3)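 LN229 and PC3 cells, 12×10^4 per well in 6-well plates, treated with 10 µM compound for 24 h. Senescence-associated β-gal staining: fixed in 2% formaldehyde/0.2% glutaraldehyde for 10 min at RT, stained with 1 mg/mL X-gal at 37 °C for 24 h without CO2. Blue cells counted in at least 10 fields at 10x and given as percent of total; four independent experiments. Morphology viewed by phase contrast at ×100.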

LN-229 [11] = assay: Induction of cellular senescence in human LN229 cells assessed as cells with irregular shape at 10 uM incubated for 24 hrs by phase contrast microscopy; type: functional, cell-based; procedure, shortened: as §3
PC-3 [12] = assay: Induction of cellular senescence in human PC3 cells assessed as larger volume of cell at 10 uM incubated for 24 hrs by phase contrast microscopy; type: functional, cell-based; procedure, shortened: as §3
Homo sapiens [13] = species on record: Homo sapiens; assay: Induction of apoptosis in human SP53 cells assessed as increase in caspase-3/7 activation at 10 uM incubated for 48 hrs by luminometric caspase-glo 3/7 assay; type: functional, cell-based
Procedure, shortened: (§4)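 Cells in RPMI or DMEM with 10% heat-inactivated FBS and penicillin/streptomycin, 37 °C, 5% CO2, treated with 10 µM compound for 48 h. Caspase-3 and caspase-7 activity read by luminescent Caspase-Glo 3/7 assay, reported as fold induction over untreated cells; mean ± SD of three independent experiments, each in triplicate.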

SW480 = assay: Induction of apoptosis in human SW480 cells assessed as increase in caspase-3/7 activation at 10 uM incubated for 48 hrs by luminometric caspase-glo 3/7 assay; type: functional, cell-based; procedure, shortened: as §4
LN-229 [14] = assay: Induction of mitochondrial membrane potential loss in human LN229 cells at 10 uM measured upto 48 hrs by JC-1 staining based flow cytometry analysis; type: functional, cell-based
Procedure, shortened: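 LN229 cells seeded at 5×10^5 cells/mL and adhered overnight, then given medium with 10 µM compound for the indicated time-points. Readout is mean FL3 (aggregate, 590 nm)/FL1 (monomer, 530 nm) fluorescence ratio; mean ± SD of three determinations.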

PC-3 [15] = assay: Induction of apoptosis in human PC3 cells assessed as necrotic cells at 10 uM incubated for 24 hrs by annexin V-FITC and propidium iodide staining based flow cytometry analysis (reference value: 0.30 %); type: functional
PC-3 [16] = assay: Induction of apoptosis in human PC3 cells assessed as late apoptotic cells at 10 uM incubated for 72 hrs by annexin V-FITC and propidium iodide staining based flow cytometry analysis (reference value: 0.52 %); type: functional
DNA = assay: Induction of DNA damage in human Z138 cells assessed as gammaH2AX phosphorylation at Ser139 residue at 10 uM incubated for 4 hrs by Flow cytometry analysis; type: cell-based
Procedure, shortened: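 Z-138 and LN229 cells treated 4 h with 10 µM compound or 1 µM doxorubicin. Fixed in 3.7% formaldehyde on ice, permeabilized with 0.2% Triton X, stained with rabbit anti-pS139 H2A.X (1:400) and Alexa 555 secondary, then analysed by flow cytometry. Fold γH2AX fluorescence versus untreated; mean ± SD of three experiments.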

LN-229 [17] = assay: Antiproliferative activity against human LN229 cells assessed as reduction in cell viability at 10 uM incubated for 48 hrs in presence of Fe3+ ion by MTT assay; type: functional, cell-based
Procedure, shortened: (§5)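 LN229 and PC3 cells plated, then 24 h later given 10 µM compound with or without 15 µM ZnCl2, CuCl2, FeCl2 or FeCl3 for 48 h. Medium replaced, MTT (12 mM solution) added for 4 h, formazan dissolved in DMSO, absorbance read at 540 nm. Percent viable versus untreated; mean ± SD of three experiments in triplicate.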

PC-3 [18] = assay: Antiproliferative activity against human PC3 cells assessed as reduction in cell viability at 10 uM incubated for 48 hrs in presence of Cu2+ ion by MTT assay; type: functional, cell-based; procedure, shortened: as §5
PC-3 [19] = assay: Antiproliferative activity against human PC3 cells assessed as reduction in cell viability at 10 uM incubated for 48 hrs in presence of Zn2+ ion by MTT assay; type: functional, cell-based; procedure, shortened: as §5
PC-3 [20] = assay: Induction of apoptosis in human PC3 cells assessed as increase in early and late apoptotic cells at 10 uM incubated for 72 hrs by annexin V-FITC and propidium iodide staining based flow cytometry analysis relative to control; type: functional

| SMILES | Activity (LN-229 [1]) | Activity (Homo sapiens [2]) | Activity (SW-620) | Activity (LN-229 [3]) | Activity (PC-3 [4]) | IC50 (Jurkat) [nM] | Activity (U-87 MG) | Activity (LN-229 [5]) [%] | Activity (PC-3 [6]) [%] | Activity (PC-3 [7]) [%] | Activity (PC-3 [8]) [%] | Activity (LN-229 [9]) | Activity (PC-3 [10]) | Activity (LN-229 [11]) | Activity (PC-3 [12]) | Activity (Homo sapiens [13]) | Activity (SW480) | Activity (LN-229 [14]) | Activity (PC-3 [15]) [%] | Activity (PC-3 [16]) [%] | other results |
| --- | --- | --- | --- | --- | --- | --- | --- | --- | --- | --- | --- | --- | --- | --- | --- | --- | --- | --- | --- | --- | --- |
| c1ccc(CNCCN(CCNCc2ccccn2)Cc2ccc3ccccc3c2)nc1 | Active | Active | Active | Active | Active | 3170 | Active | 63.1 | 73.7 | 17.2 | 14.1 | 90% | 50% | Active | Active | Active | Active | Active | 1.53 | 11.68 | Activity (DNA): inactive; Activity (LN-229 [17]): Active; Activity (PC-3 [18]): inactive; Activity (PC-3 [19]): inactive; fold change (FC) (PC-3 [20]): 30 |
| CN(CCNCc1ccccn1)CCNCc1ccccn1 | Active | Active | Active | Active | Active | 1990 | Active | 62.1 | 71.1 | 19.7 | 16 | Active | Active | Active | Active | Active | Active | Active | 1.78 | 12.63 | Activity (DNA): inactive; Activity (LN-229 [17]): Active; Activity (PC-3 [18]): inactive; Activity (PC-3 [19]): inactive; fold change (FC) (PC-3 [20]): 30 |
